# Measured values: ChEMBL document CHEMBL1143957, “Inhibitory property of the Piper betel phenolics against photosensitization-induced biological damages” (Bioorg Med Chem, 2008)
# Columns and labels:
# [1] = test system: Liver; assay: Protection against 30 mins photoirradiation-induced lipid peroxidation damage in rat liver mitochondria assessed as prevention of TBARS formation at 2 mM; assay type: functional
# Method in brief: (§1)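 Rat liver mitochondria (0.5 mg protein/mL final) with methylene blue (50 µg/mL) and test agent in KH₂PO₄–KOH buffer pH 7.4, held at 37 °C and irradiated 30 min with a 100 W tungsten lamp (32.45 W m⁻²). TBARS were measured after 15 min boiling with TBA/TCA/EDTA/HCl reagent, centrifugation and A532 against a malonaldehyde standard. Unirradiated endogenous TBARS were subtracted. Results are % protection, mean ± SEM, n = 5.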
# [2] = test system: Liver; assay: Protection against photoirradiation-induced lipid peroxidation damage in rat liver mitochondria at 100 mM; assay type: functional; method in brief: as §1
# [3] = test system: L929; assay: Prevention of 15 mins photoirradiation-induced damage in mouse L929 cells assessed as survival at 9 uM by MTT assay; assay type: functional; settings: L929, light or radiation study, 0.25 h, read-out: Activity
# Method in brief: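 L929 mouse fibroblasts (RPMI 1640, 10% heat-inactivated FCS, 37 °C, 5% CO₂) were seeded at 2 × 10⁴ cells/well, preincubated with test agent in serum-free RPMI for 2 h, then given methylene blue (9 or 18 µM) in PBS for 2 h. Cells were washed and exposed to a 100 W tungsten lamp at room temperature for 0–15 min, then grown in 10% FCS RPMI for 72 h. Viability was measured by MTT (0.5 mg/mL, 4 h), SDS lysis and A550; n = 5.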
# [4] = Cytotoxicity against mouse L929 cells assessed as survival at 9 uM after 20 hrs by MTT method relative to control; assay type: cell-based; settings: read-out: Survival
# [5] = test system: L929; assay: Prevention of 5 mins photoirradiation-induced damage in mouse L929 cells assessed as survival at 18 uM by MTT assay; assay type: functional; settings: L929, light or radiation study, read-out: Survival
# [6] = test system: L929; assay: Prevention of 10 mins photoirradiation-induced damage in mouse L929 cells assessed as survival at 18 uM by MTT assay; assay type: functional; settings: L929, light or radiation study, read-out: Survival
# [7] = test system: L929; assay: Prevention of 15 mins photoirradiation-induced damage in mouse L929 cells assessed as survival at 18 uM by MTT assay; assay type: functional; settings: L929, light or radiation study, 0.25 h, read-out: Survival
# [8] = Cytotoxicity against mouse L929 cells assessed as survival at 18 uM after 20 hrs by MTT method relative to control; assay type: cell-based; settings: read-out: Survival
# [9] = test system: Liver; assay: Protection against photoirradiation-induced lipid peroxidation damage in rat liver mitochondria at 10 mM; assay type: functional; method in brief: as §1
# [10] = Cytotoxicity against mouse L929 cells assessed as survival at 5 uM after 20 hrs by MTT method relative to control; assay type: cell-based; settings: read-out: Survival
# [11] = test system: Liver; assay: Protection against 30 mins photoirradiation-induced lipid peroxidation damage in rat liver mitochondria assessed as prevention of TBARS formation at 60 uM; assay type: functional; method in brief: as §1
# [12] = test system: Liver; assay: Protection against 30 mins photoirradiation-induced lipid peroxidation damage in rat liver mitochondria assessed as prevention of TBARS formation at 180 uM; assay type: functional; method in brief: as §1
# [13] = test system: L929; assay: Prevention of 15 mins photoirradiation-induced damage in mouse L929 cells assessed as survival at 5 uM by MTT assay; assay type: functional; settings: L929, light or radiation study, 0.25 h, read-out: Survival
# [14] = test system: L929; assay: Prevention of 5 mins photoirradiation-induced damage in mouse L929 cells assessed as survival at 5 uM by MTT assay; assay type: functional; settings: L929, light or radiation study, read-out: Survival
# [15] = test system: Liver; assay: Protection against 30 mins photoirradiation-induced lipid peroxidation damage in rat liver mitochondria assessed as prevention of TBARS formation at 30 uM; assay type: functional; method in brief: as §1
# [16] = test system: Liver; assay: Protection against 30 mins photoirradiation-induced damage in rat liver mitochondria assessed as reduction of lipid hydroperoxide formation at 180 uM; assay type: functional; design: scale not given: the % may be the effect or the level left
# Method in brief: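 Lipid hydroperoxide read-out: mitochondrial protein (0.5 mg/mL) plus methylene blue (50 µg/mL) with test agent at 180 µM added before a 30 min photo-irradiation. LOOH was quantified as absorbance at 560 nm. Mean ± SEM, n = 5.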
# [17] = Cytotoxicity against mouse L929 cells assessed as survival at 20 uM after 20 hrs by MTT method relative to control; assay type: cell-based; settings: read-out: Survival
# [18] = test system: L929; assay: Prevention of 5 mins photoirradiation-induced damage in mouse L929 cells assessed as survival at 10 uM by MTT assay; assay type: functional; settings: L929, light or radiation study, read-out: Survival
# [19] = test system: L929; assay: Prevention of 15 mins photoirradiation-induced damage in mouse L929 cells assessed as survival at 10 uM by MTT assay; assay type: functional; settings: L929, light or radiation study, 0.25 h, read-out: Survival
# [20] = Cytotoxicity against mouse L929 cells assessed as survival at 10 uM after 20 hrs by MTT method relative to control; assay type: cell-based; settings: read-out: Survival
# [21] = test system: L929; assay: Prevention of 10 mins photoirradiation-induced damage in mouse L929 cells assessed as survival at 10 uM by MTT assay; assay type: functional; settings: L929, light or radiation study, read-out: Survival
# [22] = test system: L929; assay: Prevention of 10 mins photoirradiation-induced damage in mouse L929 cells assessed as survival at 5 uM by MTT assay; assay type: functional; settings: L929, light or radiation study, read-out: Survival
compound,measurement,setting,value
COc1cc(C=O)ccc1O,Activity,[1],34%
OC[C@@H](O)[C@@H](O)[C@H](O)[C@H](O)CO,Activity,[2],20.1%
CN(C)c1ccc2nc3ccc(N(C)C)cc3[s+]c2c1 [METHYLENE BLUE ANHYDROUS],viability at 9 µM,[3],14%
same,"viability at 20 h, 9 µM",[4],102%
same,viability at 18 µM,[5],67.6%
same,viability at 18 µM,[6],64.4%
same,viability at 18 µM,[7],48.9%
same,"viability at 20 h, 18 µM",[8],95.3%
N[C@@H](CCC(=O)N[C@@H](CS)C(=O)NCC(=O)O)C(=O)O,Activity,[9],35.6%
C=CCc1ccc(O)c(O)c1 [HYDROXYCHAVICOL],"viability at 20 h, 5 µM",[10],96.2%
same,viability at 9 µM,[3],6%
same,Activity,[11],48%
same,Activity,[12],86%
same,viability at 5 µM,[13],85.4%
same,viability at 5 µM,[14],89.1%
same,Activity,[15],32%
same,Activity,[16],87%
same,"viability at 20 h, 20 µM",[17],75.7%
same,viability at 10 µM,[18],94.2%
same,viability at 10 µM,[19],82.9%
same,"viability at 20 h, 10 µM",[20],96.5%
same,viability at 10 µM,[21],92.2%
same,viability at 5 µM,[22],88.3%
C=CCc1ccc(OC)c(O)c1,Activity,[11],40%
same,Activity,[12],72%
same,Activity,[15],22%
same,Activity,[16],61.5%
O=C1O[C@H]([C@@H](O)CO)C(O)=C1O,Activity,[9],25.7%
